Measurements: ChEMBL document CHEMBL1125399, “Perfluorocarbon-based antidiabetic agents” (1992)

Legend:
[1] = species: Mus musculus; test: Percent plasma glucose concentration of drug treated mice (ob/ob) relative to vehicle control animals; type: functional
Method in brief: (§1)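 Female ob/ob mice, 10 weeks old, fed ad libitum, in groups of 7–11. Dosed po once daily for 4 days in 0.5% methyl cellulose vehicle. Decapitated the next morning; 0.1 mL blood into saline with Trasylol and EDTA; plasma glucose by autoanalyzer. Reciprocal-transformed (y = 160/x) harmonic mean given as % of vehicle. Bonferroni-adjusted comparisons.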

[2] = test system: Mus musculus; test: Percent plasma glucose concentration of drug treated mice (ob/ob) relative to vehicle control animals following 75 mg/kg administration.; type: functional; method in brief: as §1

SMILES	Activity [1]	Activity [2]
O=C(Nc1ccc(CCCCc2nn[nH]n2)cc1)C(F)(F)C(F)(F)C(F)(F)C(F)(F)C(F)(F)C(F)(F)C(F)(F)F	73%	–
O=C(Nc1ccc(CCc2nn[nH]n2)cc1)C(F)(F)C(F)(F)C(F)(F)C(F)(F)C(F)(F)C(F)(F)C(F)(F)F	119%	–
O=C(Nc1cccc2ncccc12)C(F)(F)C(F)(F)C(F)(F)C(F)(F)C(F)(F)C(F)(F)C(F)(F)F	64%	–
O=C(Nc1ccccc1)C(F)(F)C(F)(F)C(F)(F)C(F)(F)C(F)(F)C(F)(F)C(F)(F)F	74%	–
CCOC(=O)C(F)(F)C(F)(F)C(F)(F)C(F)(F)C(F)(F)C(F)(F)C(F)(F)F	72%	–
O=C(O)C(F)(F)C(F)(F)C(F)(F)C(F)(F)C(F)(F)C(F)(F)F	–	107%
CCCCCCCCCCCCCCCCCC(=O)Nc1ccc(Cc2nn[nH]n2)cc1	108%	–
O=C(O)C(F)(F)C(F)(F)C(F)(F)C(F)(F)C(F)(F)C(F)(F)C(F)(F)F	60%	–
O=C(Nc1ccc(Cc2nn[nH]n2)cc1)c1ccc(C(F)(F)F)cc1	–	130%
O=C(O)C(F)(F)C(F)(F)C(F)(F)C(F)(F)F	–	133%
O=C(Nc1ccc(Cc2nnn[nH]2)cc1)C(F)(F)C(F)(F)C(F)(F)C(F)(F)C(F)(F)C(F)(F)C(F)(F)C(F)(F)C(F)(F)C(F)F	62%	–
CCCCNC(=O)C(F)(F)C(F)(F)C(F)(F)C(F)(F)C(F)(F)C(F)(F)C(F)(F)F	–	70%
COc1ccc2c(c1)CCCN2C(=O)C(F)(F)C(F)(F)C(F)(F)C(F)(F)C(F)(F)C(F)(F)C(F)(F)F	132%	–
CCCCCCCCC(=O)NCCCCCc1nnn[nH]1	100%	–
O=C(Nc1ccc(Cc2nnn[nH]2)cc1)C(F)(F)C(F)(F)C(F)(F)C(F)(F)C(F)(F)C(F)(F)F	93%	–
O=C(Nc1cccnc1)C(F)(F)C(F)(F)C(F)(F)C(F)(F)C(F)(F)C(F)(F)C(F)(F)F	74%	–
O=C(N1CCCc2ccccc21)C(F)(F)C(F)(F)C(F)(F)C(F)(F)C(F)(F)C(F)(F)C(F)(F)F	115%	–
O=C(NCCCCCc1nnn[nH]1)C(F)(F)C(F)(F)C(F)(F)F	91%	–
O=C(Nc1ccccn1)C(F)(F)C(F)(F)C(F)(F)C(F)(F)C(F)(F)C(F)(F)C(F)(F)F	56%	–
O=C(N1CCc2ccccc2C1)C(F)(F)C(F)(F)C(F)(F)C(F)(F)C(F)(F)C(F)(F)C(F)(F)F	87%	–
O=C(Nc1ccc(CCCc2nn[nH]n2)cc1)C(F)(F)C(F)(F)C(F)(F)F	72%	–
NCC(F)(F)C(F)(F)C(F)(F)C(F)(F)C(F)(F)C(F)(F)C(F)(F)F	84%	–
O=C(NCCCCCc1nn[nH]n1)C(F)(F)C(F)(F)C(F)(F)C(F)(F)C(F)(F)C(F)(F)C(F)(F)F	54%	–
OC(c1ccccc1)C(F)(F)C(F)(F)C(F)(F)C(F)(F)C(F)(F)C(F)(F)C(F)(F)C(F)(F)F (stereo unspecified)	–	64%
O=C(Nc1ccc(Cc2nnn[nH]2)cc1)C(F)(F)C(F)(F)C(F)(F)C(F)(F)C(F)(F)C(F)(F)C(F)(F)C(F)F	65%	–
O=C(NCC(F)(F)C(F)(F)C(F)(F)F)c1ccc(Cc2nn[nH]n2)cc1	90%	–

SMILES	Activity [1]	Activity [2]
O=C(Nc1ccc(CCc2nn[nH]n2)cc1)C(F)(F)C(F)(F)C(F)(F)F	76%	–
Cc1csc(=N)n1C(=O)C(F)(F)C(F)(F)C(F)(F)C(F)(F)C(F)(F)C(F)(F)C(F)(F)F	94%	–
O=C(N1CCN(c2ccccn2)CC1)C(F)(F)C(F)(F)C(F)(F)C(F)(F)C(F)(F)C(F)(F)C(F)(F)F	76%	–
O=C(Nc1ncccn1)C(F)(F)C(F)(F)C(F)(F)C(F)(F)C(F)(F)C(F)(F)C(F)(F)F	49%	–
O=C(Nc1cccc(Cc2nn[nH]n2)c1)C(F)(F)C(F)(F)C(F)(F)C(F)(F)C(F)(F)C(F)(F)C(F)(F)F	60%	–
O=C(NO)C(F)(F)C(F)(F)C(F)(F)C(F)(F)C(F)(F)C(F)(F)C(F)(F)F	52%	–
CCCC(=O)Nc1ccc(Cc2nn[nH]n2)cc1	–	108%
N#CCc1ccc(NC(=O)C(F)(F)C(F)(F)C(F)(F)C(F)(F)C(F)(F)C(F)(F)C(F)(F)F)cc1	–	69%
O=C(NCc1ccccc1)C(F)(F)C(F)(F)C(F)(F)C(F)(F)C(F)(F)C(F)(F)C(F)(F)F	106%	–
Cc1ccc(NC(=O)C(F)(F)C(F)(F)C(F)(F)C(F)(F)C(F)(F)C(F)(F)C(F)(F)F)cc1	–	58%
O=C(CCC(F)(F)F)Nc1ccc(Cc2nn[nH]n2)cc1	–	104%
FC(F)C(F)(F)C(F)(F)C(F)(F)C(F)(F)C(F)(F)C(F)(F)F	–	90%
O=C(Nc1ccc(Cc2nn[nH]n2)cc1)C(F)(F)C(F)(F)C(F)(F)F	96%	–
O=C(NCCCCCc1nn[nH]n1)C(F)(F)C(F)(F)C(F)(F)C(F)(F)C(F)(F)C(F)(F)C(F)(F)C(F)(F)F	57%	–
O=C(Nc1cccc(Cc2nn[n-]n2)c1)C(F)(F)C(F)(F)C(F)(F)F.[Na+]	71%	–
O=C(NCCCCCc1nn[n-]n1)C(F)(F)C(F)(F)C(F)(F)C(F)(F)C(F)(F)C(F)(F)C(F)(F)C(F)(F)F.[Na+]	62%	–
O=C(NCCCCCc1nn[n-]n1)C(F)(F)C(F)(F)C(F)(F)C(F)(F)C(F)(F)C(F)(F)C(F)(F)F.[Na+]	48%	–
O=C(Nc1ccc(Cc2nn[n-]n2)cc1)C(F)(F)C(F)(F)C(F)(F)C(F)(F)C(F)(F)C(F)(F)C(F)(F)F.[Na+]	55%	–
O=C(Nc1ccccc1Cc1nn[n-]n1)C(F)(F)C(F)(F)C(F)(F)F.[Na+]	84%	–
CN(C(=O)C(F)(F)C(F)(F)C(F)(F)C(F)(F)C(F)(F)C(F)(F)C(F)(F)F)c1ccc(Cc2nnn(C)n2)cc1	70%	–
COC(=O)NCC(F)(F)C(F)(F)C(F)(F)C(F)(F)C(F)(F)C(F)(F)C(F)(F)F	–	57%
O=C(Nc1ccc(Cc2nn[nH]n2)cc1)c1cc(C(F)(F)F)cc(C(F)(F)F)c1	82%	–
O=C(Nc1ccc(F)cc1)C(F)(F)C(F)(F)C(F)(F)C(F)(F)C(F)(F)C(F)(F)C(F)(F)F	91%	–
O=C(Nc1ccc(Cc2nnn[nH]2)cc1)C(F)(F)C(F)(F)F	86%	–
O=C(NCCc1ccccn1)C(F)(F)C(F)(F)C(F)(F)C(F)(F)C(F)(F)C(F)(F)C(F)(F)F	63%	–
FC(F)(F)C(F)(F)C(F)(F)CNc1ccc(Cc2nn[nH]n2)cc1	–	99%

SMILES	Activity [1]	Activity [2]
O=C(NCCc1nnn[nH]1)C(F)(F)C(F)(F)C(F)(F)C(F)(F)C(F)(F)C(F)(F)C(F)(F)C(F)(F)F	65%	–
O=C(O)C(F)(F)C(F)(F)C(F)(F)F	101%	–
O=C(NCCCCCc1nnn[nH]1)C(F)(F)F	95%	–
NC(=O)C(F)(F)C(F)(F)C(F)(F)C(F)(F)C(F)(F)C(F)(F)C(F)(F)F	65%	–
O=C(Nc1ccc(Cc2nnn[nH]2)cc1)C(F)(F)C(F)(F)C(F)(F)C(F)(F)C(F)(F)C(F)(F)C(F)(F)C(F)(F)C(F)(F)F	71%	–
O=C(Nc1ccccc1Cc1nn[nH]n1)C(F)(F)C(F)(F)C(F)(F)F	91%	–
O=C(Nc1ccc(-c2nn[nH]n2)cc1)C(F)(F)C(F)(F)C(F)(F)C(F)(F)C(F)(F)C(F)(F)C(F)(F)F	82%	–
O=C(Nc1ccc(-c2nn[nH]n2)cc1)C(F)(F)C(F)(F)C(F)(F)F	–	75%
O=C(Nc1ccccc1O)C(F)(F)C(F)(F)C(F)(F)C(F)(F)C(F)(F)C(F)(F)C(F)(F)F	85%	–
O=C(NCC(F)(F)C(F)(F)C(F)(F)F)c1cccc(Cc2nn[nH]n2)c1	93%	–
O=C(Nc1ccc(Cc2nnn[nH]2)cc1)C(F)(F)C(F)(F)C(F)(F)C(F)(F)C(F)(F)C(F)(F)C(F)(F)C(F)(F)F	63%	–
O=C(Nc1ccc(CCCc2nn[nH]n2)cc1)C(F)(F)C(F)(F)C(F)(F)C(F)(F)C(F)(F)C(F)(F)C(F)(F)F	63%	–
O=C(Nc1ccccc1Cc1nn[nH]n1)C(F)(F)C(F)(F)C(F)(F)C(F)(F)C(F)(F)C(F)(F)C(F)(F)F	66%	–
O=C(N(Cc1ccccc1)c1cccc(Cc2nn[nH]n2)c1)C(F)(F)C(F)(F)C(F)(F)F	78%	–
O=C(Nc1ccc(Cc2nnn[nH]2)cc1)C(F)(F)F	104%	–
OCC(F)(F)C(F)(F)C(F)(F)C(F)(F)C(F)(F)C(F)(F)C(F)F	67%	–
O=C(Nc1ccc(Cc2nnn[nH]2)cc1)C(F)(F)C(F)(F)C(F)(F)C(F)(F)F	92%	–
O=C(Nc1ccc(Cc2nn[nH]n2)cc1)c1c(F)c(F)c(F)c(F)c1F	75%	–
O=C(Nc1nn[nH]n1)C(F)(F)C(F)(F)C(F)(F)C(F)(F)C(F)(F)C(F)(F)C(F)(F)F	64%	–
O=C(Nc1cccc(Cc2nn[nH]n2)c1)C(F)(F)C(F)(F)C(F)(F)F	86%	–
O=C(O)C(F)(F)C(F)(F)C(F)(F)C(F)(F)C(F)(F)C(F)(F)C(F)(F)C(F)(F)F	–	124%
O=C(Nc1ccc(Cc2nnnn2Cc2ccccc2)cc1)C(F)(F)C(F)(F)C(F)(F)C(F)(F)C(F)(F)C(F)(F)C(F)(F)F	82%	–
CC1(COc2ccc(CC3SC(=O)NC3=O)cc2)CCCCC1 (stereo unspecified) [CIGLITAZONE]	70%	–
CCNS(=O)(=O)C(F)(F)C(F)(F)C(F)(F)C(F)(F)C(F)(F)C(F)(F)C(F)(F)C(F)(F)F [SULFLURAMID]	90%	–
